Measurements as given in ChEMBL document CHEMBL1131637, “Novel and selective 5-HT2C/2B receptor antagonists as potential anxiolytic agents: synthesis, quantitative structure-activity relationships, and molecular modeling of substituted 1-(3-pyridylcarbamoyl)indolines” (J Med Chem, 1998).

Assays:
Rattus norvegicus [1] = test: Percentage change punished lever presses from mean score on 6-8 rats(P<0.001) at 20 mg/kg po1h pretest; type: functional
Rattus norvegicus [2] = test: Percentage change punished lever presses from mean score on 6-8 rats(P<0.001) at 10 mg/kg po1h pretest; type: functional
Rattus norvegicus [3] = test: Percentage change punished lever presses from mean score on 6-8 rats(P<0.001) at 5 mg/kg po1h pretest; type: functional
Rattus norvegicus [4] = test: Percentage change unpunished lever presses from mean score on 6-8 rats(P<0.01) at 5 mg/kg po1h pretest
Rattus norvegicus [5] = test: Percentage change unpunished lever presses from mean score on 6-8 rats at 0.5 mg/kg po1h pretest; type: functional
Rattus norvegicus [6] = test: Percentage change unpunished lever presses from mean score on 6-8 rats(P<0.05) at 0.1 mg/kg po1h pretest; type: functional
Rattus norvegicus [7] = test: Percentage change unpunished lever presses from mean score on 6-8 rats at 1 mg/kg po1h pretest; type: functional
Rattus norvegicus [8] = test: Percentage change punished lever presses from mean score on 6-8 rats(P<0.001) at 1 mg/kg po1h pretest; type: functional
Rattus norvegicus [9] = test: Percentage change punished lever presses from mean score on 6-8 rats(P<0.001) at 0.2 mg/kg po1h pretest; type: functional
[10] = target: T1, 5-hydroxytryptamine receptor 2C (Homo sapiens, UniProt P28335); test: Binding affinity towards cloned human 5-hydroxytryptamine 2C receptor expressed in HEK 293 cells using [3H]mesulergine as radioligand; type: cell-based, HEK293
T1 sequence (P28335 whole entry): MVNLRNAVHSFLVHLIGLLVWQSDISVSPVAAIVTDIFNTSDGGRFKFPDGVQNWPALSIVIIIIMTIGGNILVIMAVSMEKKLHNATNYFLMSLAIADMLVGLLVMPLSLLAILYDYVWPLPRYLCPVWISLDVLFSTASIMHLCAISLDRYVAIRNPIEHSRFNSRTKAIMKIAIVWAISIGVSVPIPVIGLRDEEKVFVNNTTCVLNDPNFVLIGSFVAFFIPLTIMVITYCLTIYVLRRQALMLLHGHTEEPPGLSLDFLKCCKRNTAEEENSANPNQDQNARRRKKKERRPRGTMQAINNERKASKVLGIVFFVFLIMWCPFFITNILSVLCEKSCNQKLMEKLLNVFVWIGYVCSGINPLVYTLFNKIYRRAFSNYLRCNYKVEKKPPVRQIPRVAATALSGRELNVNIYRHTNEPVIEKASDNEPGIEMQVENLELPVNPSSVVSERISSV

[11] = target: 5-hydroxytryptamine receptor 2A (Homo sapiens, UniProt P28223); test: Binding affinity towards human 5-hydroxytryptamine 2A receptor expressed in HEK 293 cells using [3H]ketanserin as radioligand; type: cell-based, HEK293
Sequence of 5-hydroxytryptamine receptor 2A (P28223 whole entry): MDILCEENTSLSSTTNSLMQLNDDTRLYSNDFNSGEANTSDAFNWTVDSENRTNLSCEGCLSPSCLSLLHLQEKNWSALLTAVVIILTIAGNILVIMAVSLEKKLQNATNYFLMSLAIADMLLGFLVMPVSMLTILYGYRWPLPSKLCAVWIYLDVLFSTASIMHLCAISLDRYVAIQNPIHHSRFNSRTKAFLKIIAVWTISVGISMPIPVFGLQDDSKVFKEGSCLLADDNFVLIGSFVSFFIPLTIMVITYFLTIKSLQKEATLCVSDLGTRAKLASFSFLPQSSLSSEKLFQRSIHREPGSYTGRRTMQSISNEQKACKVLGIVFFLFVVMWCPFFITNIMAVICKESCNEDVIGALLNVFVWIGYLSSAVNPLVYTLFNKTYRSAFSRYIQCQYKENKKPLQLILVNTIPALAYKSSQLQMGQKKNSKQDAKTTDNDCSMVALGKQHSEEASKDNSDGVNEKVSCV
In short: (§1)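 Radioligand binding on human cloned receptors stably expressed in HEK 293 cells; 5-HT2A labelled with [3H]ketanserin, 5-HT2B with [3H]-5-HT. Values are means of at least two determinations, each within 0.2 log unit of the mean.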

Rattus norvegicus [12] = test: Percentage change unpunished lever presses from mean score on 6-8 rats at 20 mg/kg po1h pretest; type: functional
Rattus norvegicus [13] = organism: Rattus norvegicus; test: The dose required to reverse […]- induced hypolocomotion in rat by 50 %; type: functional; settings: ip, 0.5 h, read-out: ID50 (the source's name)
Rattus norvegicus [14] = test: Percentage change punished lever presses from mean score on 6-8 rats(P<0.001) at 2 mg/kg po1h pretest; type: functional
Rattus norvegicus [15] = test: Percentage change unpunished lever presses from mean score on 6-8 rats at 2 mg/kg po1h pretest; type: functional
Rattus norvegicus [16] = test: Percentage change unpunished lever presses from mean score on 6-8 rats at 0.2 mg/kg po1h pretest; type: functional
Rattus norvegicus [17] = test: Percentage change unpunished lever presses from mean score on 6-8 rats at 10 mg/kg po1h pretest; type: functional
Rattus norvegicus [18] = test: Percentage change punished lever presses from mean score on 6-8 rats(P<0.001) at 0.5 mg/kg po1h pretest; type: functional
[19] = target: 5-hydroxytryptamine receptor 2B (Homo sapiens, UniProt P41595); test: Binding affinity towards cloned human 5-hydroxytryptamine 2B receptor expressed in HEK 293 cells using [3H]5-HT as radioligand; type: cell-based, HEK293; in short: as §1
Sequence of 5-hydroxytryptamine receptor 2B (P41595 whole entry): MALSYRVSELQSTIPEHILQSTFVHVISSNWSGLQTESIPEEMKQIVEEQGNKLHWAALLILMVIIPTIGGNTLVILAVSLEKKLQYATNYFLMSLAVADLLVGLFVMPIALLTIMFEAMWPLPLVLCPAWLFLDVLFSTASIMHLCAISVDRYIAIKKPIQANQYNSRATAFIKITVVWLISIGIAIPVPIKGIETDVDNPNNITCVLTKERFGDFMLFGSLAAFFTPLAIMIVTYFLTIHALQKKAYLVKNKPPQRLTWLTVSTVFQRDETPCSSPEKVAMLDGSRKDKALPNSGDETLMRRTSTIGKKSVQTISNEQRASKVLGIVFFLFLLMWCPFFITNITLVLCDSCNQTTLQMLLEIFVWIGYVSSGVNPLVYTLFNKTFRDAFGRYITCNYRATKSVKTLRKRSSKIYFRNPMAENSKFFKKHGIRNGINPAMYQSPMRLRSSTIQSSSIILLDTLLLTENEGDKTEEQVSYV

SMILES | Ki [10] [nM] | Ki [11] [nM] | further results
COc1cc2c(cc1C(F)(F)F)N(C(=O)Nc1cccnc1)CC2 | 10 | 1000 | Change (Rattus norvegicus [1]): 62%; Change (Rattus norvegicus [2]): 63%; Change (Rattus norvegicus [3]): 37%; Change (Rattus norvegicus [4]): 8%; Change (Rattus norvegicus [5]): 2%; Change (Rattus norvegicus [6]): 8%; Change (Rattus norvegicus [7]): -2%; Change (Rattus norvegicus [8]): 28%; Change (Rattus norvegicus [9]): 26%; Change (Rattus norvegicus [12]): -1%; ED50 (Rattus norvegicus [13]): 0.8 mg/kg; Change (Rattus norvegicus [14]): 34%; Change (Rattus norvegicus [15]): 3%; Change (Rattus norvegicus [16]): 2%; Change (Rattus norvegicus [17]): 0%; Change (Rattus norvegicus [18]): 36%
O=C(Nc1cccnc1)N1CCc2ccc(C(F)(F)F)cc21 | 50.1 | 501 | 
CSc1cc2c(cc1I)N(C(=O)Nc1cccnc1)CC2 | 2 | 501 | ED50 (Rattus norvegicus [13]): 3.2 mg/kg
CCSc1cc2c(cc1C(F)(F)F)N(C(=O)Nc1cccnc1)CC2 | 3.16 | 3160 | ED50 (Rattus norvegicus [13]): 4.4 mg/kg; Ki [19]: 10 nM
O=C(Nc1cccnc1)N1CCc2cc(Cl)ccc21 | 79.4 | 2510 | 
O=C(Nc1cccnc1)N1CCc2cc(OCC3CC3)c(C(F)(F)F)cc21 | 20 | 3980 | 
CSc1cc2c(cc1Br)CCN2C(=O)Nc1cccnc1 | 50.1 | 2510 | 
O=C(Nc1cccnc1)N1CCc2cc(Br)cc([N+](=O)[O-])c21 | 316 | 3980 | 
Cc1cc2c(cc1I)N(C(=O)Nc1cccnc1)CC2 | 3.16 | 63.1 | 
O=C(Nc1cccnc1)N1CCc2cc(Cl)c(C(F)(F)F)cc21 | 6.31 | 158 | 
O=C(Nc1cccnc1)N1CCc2cc(-c3ccccc3)ccc21 | 126 | 5010 | 
CCCc1cc2c(cc1Cl)N(C(=O)Nc1cccnc1)CC2 | 20 | 1260 | 
CSc1cc2c(cc1OC(F)(F)F)N(C(=O)Nc1cccnc1)CC2 | 25.1 | 3160 | 
O=C(Nc1cccnc1)N1CCc2cc(Cl)c(Cl)cc21 | 7.94 | 251 | 
CC(C)(C)c1cc2c(cc1Cl)N(C(=O)Nc1cccnc1)CC2 | 20 | 631 | Ki [19]: 158 nM
CSc1ccc2c(c1)CCN2C(=O)Nc1cccnc1 | 39.8 | 3980 | 
O=C(Nc1cccnc1)N1CCc2c(Cl)cccc21 | 501 | 3980 | 
O=C(Nc1cccnc1)N1CCc2ccc(Cl)cc21 | 50.1 | 794 | 
COC(=O)c1cc2c(cc1Cl)N(C(=O)Nc1cccnc1)CC2 | 31.6 | 6310 | ED50 (Rattus norvegicus [13]): 16 mg/kg
CC(C)Oc1cc2c(cc1Cl)N(C(=O)Nc1cccnc1)CC2 | 15.8 | > 6310 | ED50 (Rattus norvegicus [13]): 4 mg/kg
O=C(Nc1cccnc1)N1CCc2cc(-c3ccccc3)c(Cl)cc21 | 126 | 3980 | 
CC(C)c1ccc2c(c1)CCN2C(=O)Nc1cccnc1 | 79.4 | 2000 | 
CC(C)Sc1cc2c(cc1C(F)(F)F)N(C(=O)Nc1cccnc1)CC2 | 31.6 | 5010 | 
CN(C)c1ccc2c(c1)CCN2C(=O)Nc1cccnc1 | 316 | > 6310 | 
Cc1ccc2c(c1)CCN2C(=O)Nc1cccnc1 | 158 | 5010 | 

SMILES | Ki [10] [nM] | Ki [11] [nM] | further results
O=C(Nc1cccnc1)N1CCc2ccc(Cl)c(Cl)c21 | 794 | 5010 | 
CC(C)Oc1cc2c(cc1C(F)(F)F)N(C(=O)Nc1cccnc1)CC2 | 3.16 | 1580 | ED50 (Rattus norvegicus [13]): 1.4 mg/kg; Ki [19]: 3.98 nM
COc1cc2c(cc1Br)N(C(=O)Nc1cccnc1)CC2 | 12.6 | 1580 | ED50 (Rattus norvegicus [13]): 1.8 mg/kg
CSc1c(Cl)cc2c(c1Cl)CCN2C(=O)Nc1cccnc1 | 2.51 | 63.1 | 
CCCSc1cc2c(cc1C(F)(F)F)N(C(=O)Nc1cccnc1)CC2 | 6.31 | > 6310 | Ki [19]: 15.8 nM
COc1cc2c(cc1C(F)(F)C(F)(F)F)N(C(=O)Nc1cccnc1)CC2 | 12.6 | 3980 | 
O=C(Nc1cccnc1)N1CCc2cc([N+](=O)[O-])ccc21 | 316 | > 6310 | 
Cc1ccc2c(c1I)CCN2C(=O)Nc1cccnc1 | 25.1 | 2510 | 
O=C(Nc1cccnc1)N1CCc2ccccc21 | 1260 |  | 
Cc1ccc2c(c1Br)CCN2C(=O)Nc1cccnc1 | 7.94 | 126 | 
Cc1c(Cl)cc2c(c1Cl)CCN2C(=O)Nc1cccnc1 | 3.98 | 31.6 | 
CSc1cc2c(cc1C#N)N(C(=O)Nc1cccnc1)CC2 | 15.8 | 2510 | 
O=C(Nc1cccnc1)N1CCc2cc(C(F)(F)F)ccc21 | 31.6 | 1260 | 
CSc1ccc2c(c1Cl)CCN2C(=O)Nc1cccnc1 | 63.1 | 5010 | 
CC(=O)c1cc2c(cc1C(F)(F)F)N(C(=O)Nc1cccnc1)CC2 | 50.1 | 3160 | 
CC(C)c1cc2c(cc1Cl)N(C(=O)Nc1cccnc1)CC2 | 20 | 2000 | 
CCc1cc2c(cc1Cl)N(C(=O)Nc1cccnc1)CC2 | 5.01 | 398 | 
Cc1cc2c(cc1Br)N(C(=O)Nc1cccnc1)CC2 | 3.98 | 63.1 | 
O=C(Nc1cccnc1)N1CCc2cc(I)c(Cl)cc21 | 3.16 | 100 | 
CSc1cc2c(cc1C(F)(F)C(F)(F)F)N(C(=O)Nc1cccnc1)CC2 | 3.98 | 2510 | ED50 (Rattus norvegicus [13]): 5 mg/kg; Ki [19]: 31.6 nM
Cc1cc2c(cc1Cl)CCN2C(=O)Nc1cccnc1 | 10 | 398 | 
CCOc1cc2c(cc1Cl)N(C(=O)Nc1cccnc1)CC2 | 25.1 | 3980 | ED50 (Rattus norvegicus [13]): 3.4 mg/kg
CC(C)c1cc2c(cc1C(F)(F)F)N(C(=O)Nc1cccnc1)CC2 | 25.1 | > 6310 | 
CC(C)(C)c1ccc2c(c1Cl)CCN2C(=O)Nc1cccnc1 | 39.8 | 631 | 
